Results taken from paper PMC5771089 (Theranostics, 2018).

How the values were obtained:
[1] = target: biotinylated BSA (serum albumin) (Bos taurus, UniProt P02769); test: Kinetic binding assay by biolayer interferometry; design: species or system bovine
How it was run: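 Biolayer interferometry on streptavidin biosensors. Steps: PBS baseline 60 s; biotin-BSA load (1 µg/mL) 600 s; PBS 60 s; biocytin quench (1 µg/mL) 180 s; PBS 60 s; test compound association 600 s; dissociation 600 s. Nonspecific signal subtracted, taken from BSA-loaded sensor in buffer alone and blank sensor with analyte.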

[2] = system: HCT116/SSTR2 (SSTR2+) and HCT116 (SSTR2-) cells; test: Cell uptake/internalization; format: cell-based, human
How it was run: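 HCT116/SSTR2 (transfected) and parental HCT116 cells grown in McCoy's 5A with 10% FBS at 37 °C, 5% CO2. 10^5 cells/well plated 24 h ahead, PBS-washed, then given 18.5 KBq/well 86Y-labelled tracer in 0.5 mL medium with 1% (w/v) HSA. At each time point: PBS wash, then 0.1 M NaOH lysis. For internalized fraction, surface tracer stripped first with 1 min glycine 50 mM/NaCl 100 mM, pH 2.8. Gamma-counted as % of added activity; triplicates; blocking at 24 h.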

[3] = system: HCT116/SSTR2 tumor xenografts; test: In vivo PET in HCT116/SSTR2 xenografts; design: species or system mouse

biotinylated BSA (serum albumin), sequence (P02769 25-607): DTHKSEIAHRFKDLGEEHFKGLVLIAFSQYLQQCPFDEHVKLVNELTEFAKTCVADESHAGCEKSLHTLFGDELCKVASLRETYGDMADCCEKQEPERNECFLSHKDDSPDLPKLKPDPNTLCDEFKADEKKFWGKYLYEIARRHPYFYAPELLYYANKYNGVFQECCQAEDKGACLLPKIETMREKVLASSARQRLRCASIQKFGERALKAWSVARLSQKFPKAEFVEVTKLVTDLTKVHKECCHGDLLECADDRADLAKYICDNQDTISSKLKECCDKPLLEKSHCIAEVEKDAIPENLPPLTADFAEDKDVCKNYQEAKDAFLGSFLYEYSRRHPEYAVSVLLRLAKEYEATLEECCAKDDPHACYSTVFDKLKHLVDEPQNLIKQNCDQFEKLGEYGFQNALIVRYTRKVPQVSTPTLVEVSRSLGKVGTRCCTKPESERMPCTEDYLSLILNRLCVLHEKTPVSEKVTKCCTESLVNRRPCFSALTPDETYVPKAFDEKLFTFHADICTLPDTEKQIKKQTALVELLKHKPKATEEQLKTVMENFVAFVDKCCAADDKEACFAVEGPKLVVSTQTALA

Row | Compound | Kd [1] | Cell uptake (percent of added radioactivity) ([2]; HCT116/SSTR2 cells, 24 h, 18.5 KBq/well, medium with 1% (w/v) HSA, triplicate) | Uptake/internalization in SSTR2 positive vs SSTR2 negative cells ([2]; HCT116/SSTR2 vs HCT116, 1% HSA, p < 0.001) | Amount retained in the blood compared to ^86Y-TATE ([3]; 1 h p.i., PET quantification) | Tumor exposure to the radioisotope (AUC) compared to ^86Y-TATE ([3]; AUC of tumor radioactivity over time, non-decay corrected data) | Increase of half-life in the blood compared to ^86Y-TATE ([3]; PET quantification, i.v. 0.92 MBq (4 nmol))
1 | Cc1cc(-c2ccc(NC(=O)[C@H](CCCCNC(=O)CCN3C(=O)CC(SCC(=O)N[C@H](Cc4ccccc4)C(=O)N[C@H]4CSSC[C@@H](C(=O)N[C@H](C(=O)O)[C@@H](C)O)NC(=O)[C@H]([C@@H](C)O)NC(=O)[C@H](CCCCN)NC(=O)[C@@H](Cc5c[nH]c6ccccc56)NC(=O)[C@H](Cc5ccc(O)cc5)NC4=O)C3=O)NC(=O)CN3CCN(CC(=O)O)CCN(CC(=O)O)CCN(CC(=O)O)CC3)c(C)c2)ccc1N=Nc1ccc2c(S(=O)(=O)O)cc(S(=O)(=O)O)c(N)c2c1O (stereo partly drawn) [EB-TATE] | 4.8 µM |  |  |  |  | 
2 | Cc1cc(-c2ccc(NC(=O)[C@H](CCCCNC(=O)CCN3C(=O)CC(SCC(=O)N[C@H](Cc4ccccc4)C(=O)N[C@H]4CSSC[C@@H](C(=O)N[C@H](C(=O)O)[C@@H](C)O)NC(=O)[C@H]([C@@H](C)O)NC(=O)[C@H](CCCCN)NC(=O)[C@@H](Cc5c[nH]c6ccccc56)NC(=O)[C@H](Cc5ccc(O)cc5)NC4=O)C3=O)NC(=O)CN3CCN(CC(=O)O)CCN(CC(=O)O)CCN(CC(=O)O)CC3)c(C)c2)ccc1N=Nc1ccc2c(S(=O)(=O)O)cc(S(=O)(=O)O)c(N)c2c1O (stereo partly drawn) [^86Y-EB-TATE, metal not drawn] |  | 12.05±0.67% | significantly higher | 4 fold | approximately 6 fold | 2 fold
